The subject of data set [1] is Brucella suis. In words: Antibacterial activity against Brucella suis 1330 assessed as reduction in bacterial growth in minimal medium after 96 hrs relative to control. The data set is classed as functional.
A further data set addresses T1, Histidinol dehydrogenase (Brucella suis biovar 1 (strain 1330), UniProt Q8G2R2).
T1 sequence (Q8G2R2 whole entry): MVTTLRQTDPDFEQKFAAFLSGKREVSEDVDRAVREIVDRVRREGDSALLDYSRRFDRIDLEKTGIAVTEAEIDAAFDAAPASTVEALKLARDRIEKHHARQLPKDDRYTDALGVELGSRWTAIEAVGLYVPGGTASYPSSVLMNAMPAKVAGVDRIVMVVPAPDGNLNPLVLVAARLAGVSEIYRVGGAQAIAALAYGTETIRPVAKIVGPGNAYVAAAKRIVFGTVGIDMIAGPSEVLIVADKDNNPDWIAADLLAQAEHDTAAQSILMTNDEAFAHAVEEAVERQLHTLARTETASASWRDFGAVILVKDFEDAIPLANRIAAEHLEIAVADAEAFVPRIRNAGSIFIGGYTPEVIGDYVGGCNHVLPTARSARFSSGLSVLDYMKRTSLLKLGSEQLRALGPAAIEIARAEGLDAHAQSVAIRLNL
In words: Inhibition of Brucella suis histidinol dehydrogenase.

In data set [2] the test system is Brucella suis. In words: Inhibition of intracellular replication of Brucella suis 1330 in human THP1 cells assessed as reduction in number of viable intracellular bacteria at 25 uM treated 90 mins postinfection measured 24 hrs postinfection relative to control. In kind it is functional, organism-based. The settings on record: THP-1.
Data set [3] has as its system Brucella suis. In words: Antibacterial activity against Brucella suis 1330 in minimal medium at 100 uM after 96 hrs. In kind it is functional, organism-based.
Another data set has as its system THP-1. In words: Toxicity against human THP1 cells at 25 uM after 48 hrs by trypan blue exclusion method. The data set is classed as cell-based. Conditions: thp-1, 48 h. The method in brief:
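Infected THP1 macrophage-like cells are stained with trypan blue at 48 h postinfection, at the drug concentrations used in the intracellular assay.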

Data set [4] relates to Brucella suis. In words: Antibacterial activity against Brucella suis 1330 assessed as reduction in bacterial intramacrophagic multiplication in human THP1 cells at 25 uM treated 90 mins postinfection measured 24 hrs postinfection relative to control. The data set is classed as functional, THP-1.
In data set [5] the test system is Brucella suis. In words: Antibacterial activity against Brucella suis 1330 in minimal medium after 96 hrs. In kind it is functional, organism-based.
Data set [6] relates to Brucella suis. In words: Growth inhibition of Brucella suis 1330 in minimal medium devoid of 1 mM histidine at 100 uM after 96 hrs. In kind it is functional, organism-based.
The test system of data set [7] is Brucella suis. In words: Growth inhibition of Brucella suis 1330 in minimal medium containing 1 mM histidine at 100 uM after 96 hrs. In kind it is functional, organism-based.

Molecules are shown by their SMILES. The source made the active and inactive calls. The rule behind the calls is not given here.

Broadly, the IC50 is the midpoint of a concentration-inhibition curve. Low readings indicate greater potency in that assay, high ones weaker potency in that assay.

On to `Cc1ccc(CC(=O)[C@@H](N)Cc2c[nH]cn2)cc1.Cl.Cl`, for which the “fold change (FC)” value with Brucella suis [1] is listed as 12. Besides, at Histidinol dehydrogenase, the 50% inhibitory concentration (IC50) was determined as 6 nM.
For the compound `Cl.Cl.N[C@@H](Cc1c[nH]cn1)C(=O)Cc1ccc(Br)cc1`, the “fold change (FC)” value in the data set with Brucella suis [1] was 12; in the data set on Brucella suis [4], 50. Further, the result in the data set with Brucella suis [2] was Active. Also, the inhibition entry in the data set with Brucella suis [3] is “Active”. In the data set with THP-1, the Activity result was “Non-toxic”. For the same compound, in the data set with Brucella suis [5], the inhibition result was “Dose-dependent effect”.
For `Cl.Cl.N[C@@H](Cc1c[nH]cn1)C(=O)Cc1ccc(-c2ccccc2)cc1`, the “fold change (FC)” value is on record as 12 in the data set on Brucella suis [1] and 50 in the data set on Brucella suis [4]. Also, the result in the data set on Brucella suis [2] and in the data set with Brucella suis [6] was Active. Moreover, in the data set on Brucella suis [3], the inhibition result is “Active”. In addition, the Activity result in the data set on THP-1 is “Non-toxic”. On Histidinol dehydrogenase, this compound yielded a 50% inhibitory concentration (IC50) of 6 nM. In the data set on Brucella suis [7], the outcome was inactive. Besides, the inhibition entry with Brucella suis [5] is “Dose-dependent effect”.
For the compound `Cl.Cl.N[C@@H](Cc1c[nH]cn1)C(=O)Cc1ccc(Cl)c(Cl)c1`, the “fold change (FC)” value in the data set on Brucella suis [1] is 12. On Histidinol dehydrogenase, the concentration for half-maximal inhibition (IC50) amounted to 6 nM.
The like results for `Cl.Cl.N[C@@H](Cc1c[nH]cn1)C(=O)Cc1ccccc1` were, in that order, 12 and 6 nM.
In the case of `Cl.Cl.N[C@@H](Cc1c[nH]cn1)C(=O)Cc1ccc(F)cc1`, the “fold change (FC)” value in the data set on Brucella suis [1] turned out to be 12. Moreover, the inhibition entry in the data set with Brucella suis [3] was “Active”. This compound also registered an IC50 against Histidinol dehydrogenase of 6 nM.
With `Cl.Cl.N[C@@H](Cc1c[nH]cn1)C(=O)Cc1cccc2ccccc12`, the “fold change (FC)” value in the data set with Brucella suis [1] is on record as 12. Further, the half-maximal inhibitory concentration (IC50) at Histidinol dehydrogenase was determined as 6 nM.
Turning to `Cl.Cl.N[C@@H](Cc1c[nH]cn1)C(=O)Cc1ccc2ccccc2c1`, the “fold change (FC)” value in the data set with Brucella suis [1] amounted to 12; with Brucella suis [4], 50. Moreover, the result in the data set with Brucella suis [2] was Active. Moreover, in the data set with Brucella suis [3], the inhibition result was “Active”. For the same compound, the Activity result with THP-1 was “Non-toxic”. This compound also came in with a half-maximal inhibitory concentration (IC50) against Histidinol dehydrogenase of 6 nM. Further, in the data set on Brucella suis [5], the inhibition entry is “Dose-dependent effect”.
Regarding `COc1ccc(CC(=O)[C@@H](N)Cc2c[nH]cn2)cc1.Cl.Cl`, the “fold change (FC)” value in the data set on Brucella suis [1] amounted to 12. The same compound gave a concentration for half-maximal inhibition (IC50) against Histidinol dehydrogenase of 6 nM.
The like results for `Cl.Cl.N[C@@H](Cc1c[nH]cn1)C(=O)Cc1ccc(Oc2ccccc2)cc1` were, in that order, 12 and 6 nM.
With `Cl.Cl.N[C@@H](Cc1c[nH]cn1)C(=O)Cc1ccc(F)cc1F`, in the data set on Brucella suis [1], the “fold change (FC)” value turned out to be 12. Also, on Histidinol dehydrogenase, the IC50 came to 6 nM.
In the case of `Cl.Cl.N[C@@H](Cc1c[nH]cn1)C(=O)Cc1ccc2c(c1)OCO2`, the “fold change (FC)” value in the data set with Brucella suis [1] was determined as 12. This compound also came in with an IC50 on Histidinol dehydrogenase of 6 nM.
With `Cl.Cl.N[C@@H](Cc1c[nH]cn1)C(=O)Cc1ccc(Cl)cc1`, the results for the “fold change (FC)” value in the data set with Brucella suis [1] and in the data set on Brucella suis [4] were 12 and 50, respectively. Besides, in the data set on Brucella suis [2], the result was Active. Further, the inhibition entry in the data set with Brucella suis [3] is “Active”. The Activity entry in the data set with THP-1 is listed as “Non-toxic”. Moreover, the IC50 against Histidinol dehydrogenase worked out at 6 nM. Further, the inhibition entry in the data set on Brucella suis [5] was “Dose-dependent effect”.
For `Cl.Cl.N[C@@H](Cc1c[nH]cn1)C(=O)Cc1ccc(OCc2ccccc2)cc1`, the “fold change (FC)” value with Brucella suis [1] came to 12. For the same compound, in the data set on Brucella suis [2], the outcome was Active.
Take `Cl.Cl.N[C@@H](Cc1c[nH]cn1)C(=O)Cc1c(F)c(F)c(F)c(F)c1F`: the “fold change (FC)” value in the data set with Brucella suis [1] is 12. The IC50 at Histidinol dehydrogenase came out at 6 nM.

The values are drawn from ChEMBL document CHEMBL1153840, “Targeting of the Brucella suis virulence factor histidinol dehydrogenase by histidinol analogues results in inhibition of intramacrophagic multiplication of the pathogen” (Antimicrob Agents Chemother, 2007).
